Compound activity: PubChem BioAssay, Broad Institute
Hits are enriched below; roughly 2% of the tested compounds scored in any of these assays.
ARNT-TACC3 inh: disruptors of ARNT/TACC3 protein interaction, primary screen, biochemical, AlphaScreen, single concentration; Transforming acidic coiled-coil-containing protein 3 (Homo sapiens), Q9Y6A5; AlphaScreen His-ARNT PAS-B/GST-TACC3 binding, luminescence; TACC3 fragment carries E629A point mutation; actives 0.66% (n = 390,000); inhibition, % at 9.99 µM;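 active = mean inhibition of replicates at least 50% and at least half of replicates each reaching 50%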;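 note: 0% = complete ARNT plus TACC3 wells and 100% = ARNT alone without TACC3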
T cruzi repl: inhibitors of intracellular T. cruzi growth, primary screen, luminescence, NIH3T3 host cells; inhibition, % (no concentration beside the values); T. cruzi beta-gal in NIH3T3, 90 h; actives 1.4% (n = 300,000);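 active = mean inhibition across valid replicates above about 55%, limit read from the data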;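 note: signal also drops with host cell toxicity which is not excluded here; 0% = plate median of DMSO wells and 100% = zero luminescence signal; higher percent means less beta-gal luminescence so fewer parasites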
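System: Mouse NIH/3T3 fibroblasts infected with β-gal-expressing T. cruzi Tulahuen C4 | Quantity: NIH/3T3 cells, 5,000 per well | Reagent: 5000 reporter trypomastigotes per well | Dosing: Compound pinned at 50 nL/well, DMSO | Schedule: 3 h host attachment, then at least 90 h co-culture | Detection: GalScreen luminescence, 60 min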
HIF act: HIF pathway transcriptional activators, primary screen, cell-based, U2OS HRE-luciferase, luminescence | U2OS HRE-luciferase reporter; normalized: DMSO 0%, desferrioxamine 100% | activation, % at 7.5 µM (by protocol) | actives 0.32% (n = 300,000) | AID 1910, 2009;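 active = mean activation of at least 10% of the iron chelator positive control signal, with at least half of replicates also reaching 10%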
AI-2 QS modul: Vibrio harveyi AI-2 quorum sensing modulators, primary screen, JMH597 strain, luminescence/OD600 ratio. Vibrio harveyi JMH597 AI-2 luminescence/OD600 ratio, 9 h; hits give low values; strain lacks LuxN and CqsS sensors; 0 = neutral-control median. activity change, % at 7.5 µM. actives 0.4% (n = 300,000); in the data active = activity change below about -75%, passing the limit was not always enough;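 note: luminescence divided by OD600 gain over 9 h not by final OD600 alone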
Starred values were filed as active, the others as inactive; ? = inconclusive; / = not tested or not shown; ! = not active in a repeat.

SMILES	ARNT-TACC3 inh	T cruzi repl	HIF act	AI-2 QS modul
COc1ccc(C(=O)N/N=C(\C)Cn2cnc([N+](=O)[O-])n2)cc1	-1	56*	1	8
O=C(NCC1CC1)[C@H]1[C@H](CO)[C@H]2Cn3c(ccc(-c4ccccc4F)c3=O)[C@@H]1N2Cc1ccncc1	2	/	/	/
Cc1cccc(Nc2nc(N)c([N+](=O)[O-])c(NCCO)n2)c1	-3	2	-1	7
COc1ccc(C(=O)NCCNC(=O)c2cnccn2)cc1OC	7	-9	0	5
ON=C1c2cc(OCCN3CCCCC3)ccc2-c2ccc(OCCN3CCCCC3)cc21	7	61*	16*	9
COc1ccc(CC(=O)NCC2CCCN(Cc3ccc(SC)cc3)C2)cc1 (centres undefined)	-6	68*	-9	-1
CCn1cc(/C=C/c2cc[n+](C)cc2)c2ccccc21	-2	55*	-21	13
O=c1c2c(nc3c(-c4ccccc4)c[nH]n13)CCC2	6	-7	0	10
Cc1noc(C)c1NC(=O)Nc1cccc2c1O[C@@H](CN(C)C)[C@@H](C)CN([C@@H](C)CO)C2=O	-3	/	/	/
O=C(CSc1ccc2nnc(-c3ccccn3)n2n1)Nc1ccccc1C(F)(F)F	52*	-9	-1	13
COC(=O)c1ccc(-c2nc(CN3CCN(Cc4cccc(C)c4)CC3)c(C)o2)cc1	8	57*	0	14
CN(C)CCN(C(=O)c1ccc(S(=O)(=O)N2CCc3ccccc32)cc1)c1nc2ccc(F)cc2s1	0	63*	1	16
Cc1ccc(-c2nnc(Nc3ccc(CC(N)=O)cc3)c3ccccc23)cc1S(N)(=O)=O	12	8	-5	34
CC(C)N=c1scc(-c2ccco2)n1/N=C/c1ccc(O)c(O)c1	27	/	/	/
Cc1ccc2[nH]c3c(=O)n(CC(=O)NCCCN(C)Cc4ccccc4)ncc3c2c1	-4	23	66*	19
O=C(CCN1CCN(Cc2ccccc2)CC1)Nc1cccc(Cl)c1	8	55*	0	-3
O=C(N[C@H]1CC[C@H](CCn2cc(C3(O)CCCC3)nn2)O[C@@H]1CO)C1CCCCC1	-9	/	/	/
O=C(CN1CC(=O)Oc2ccccc21)OCC(=O)c1cccc(Br)c1	73*	-30	3	32
C[C@@H]1CN([C@H](C)CO)S(=O)(=O)c2ccc(-c3ccccc3)cc2O[C@@H]1CN(C)C(=O)Cc1ccccc1	1	/	/	/
Cc1cccc(OCC(=O)Nc2cc(C)c(C)cc2O)c1	-20	6	1	-16
CCCN(C)C[C@@H]1Oc2ncc(Br)cc2C(=O)N([C@H](C)CO)C[C@@H]1C	-34	/	/	/
O=C(O)CCCNc1cc(N2CCN(C(=O)c3ccco3)CC2)c2noc3c2c1C(=O)c1ccccc1-3	46*	-3	-3	2
O=C(c1ccccc1F)N1C[C@H]2[C@@H](c3ccccc31)[C@@H](CO)N2C(=O)Nc1ccccc1	-10	/	/	/
C[C@@H]1CN([C@@H](C)CO)C(=O)c2cccc(NC(=O)Nc3ccc4c(c3)OCO4)c2O[C@H]1CN(C)Cc1ccc(C(F)(F)F)cc1	7	/	/	/
CC(Oc1ccc(Cl)cc1Cl)c1nc(-c2ccc(NC(=O)c3cccnc3)cc2)no1 (centres undefined)	-2	41	0	13
SMILES	ARNT-TACC3 inh	T cruzi repl	HIF act	AI-2 QS modul
O=C(N/N=C\c1c(O)ccc2ccccc12)c1ccc(O)cc1	9	20	34*	33
Cn1c(N/N=C/c2cc3ccccc3nc2Cl)nc2ccccc21	2	34	22*	44
Cc1ccccc1C(=O)Nc1nnc(-c2ccc(F)cc2)o1	12	18	0	-82*
CO[C@H]1CN(C)C(=O)c2cc(NS(=O)(=O)CC(F)(F)F)ccc2OC[C@H](C)N(Cc2nccs2)C[C@H]1C	1	/	/	/
C[C@H]1CCCCO[C@H](CN(C)C(=O)c2ccccc2)[C@@H](C)CN([C@@H](C)CO)C(=O)c2cc(NS(=O)(=O)c3cccs3)ccc2O1	-6	/	/	/
CC(C)Cc1ccc(CN2CCCC(NC(=O)c3nn(C)c(=O)c4ccccc34)C2)cc1 (centres undefined)	2	60*	0	14
OCc1ccnc2c(O)cccc12	66*	57*	1	16
c1ccc2c(c1)ccc1ccccc12	2	/	/	/
CN(CCS(=O)(=O)c1ccc(Cl)cc1)Cc1cccnc1	2	1	116*	22
CC(C)(C)c1cc(CCC(=O)NCCc2ccccn2)cc(C(C)(C)C)c1O	10	4	0	4
CCC(C)NCCOCCOc1cc(C)c(Cl)c(C)c1 (centres undefined)	-6	?	0	2
Cc1cc(C)nc(NC(=NCCc2c[nH]c3ccccc23)NC(=O)C(C)(C)C)n1	1	61*	0	/
O=[N+]([O-])c1cc([N+](=O)[O-])c2c(=Nc3ccccc3)n(-c3ccccc3)n(O)c2c1	3	58*	0	37
COCC(=O)Nc1ccc2c(c1)OC[C@@H](C)N(CCC(F)(F)F)C[C@H](C)[C@H](OC)CN(C)C2=O	-2	/	/	/
Cc1c2cc[n+](CCN3CCCCC3)cc2c(C)c2c1[nH]c1ccc(O)cc12	49*	/	/	/
C[C@H](CO)N1C[C@H](C)[C@H](CN(C)Cc2ccccn2)Oc2ncc(C#CCN(C)C)cc2C1=O	-2	/	/	/
Cc1ccccc1S(=O)(=O)N1CC[C@@H]2[C@H]1c1cc(-c3cccc(F)c3)ccc1N[C@@H]2CO	9	/	/	/
COc1ccc(S(=O)(=O)Nc2ccc3c(c2)C(=O)N([C@H](C)CO)C[C@H](C)[C@H](CN(C)C(=O)c2ccncc2)OCCCC[C@H](C)O3)cc1	-6	/	/	/
C[C@@H]1CN([C@@H](C)CO)C(=O)c2cc(NC(=O)Nc3ccc(F)cc3)ccc2O[C@@H](C)CCCCO[C@H]1CN(C)Cc1ccc(Cl)c(Cl)c1	48*	/	/	/
CNC[C@H]1Oc2c(NC(=O)Nc3ccc(F)cc3)cccc2C(=O)N([C@H](C)CO)C[C@H]1C	-1	/	/	/
Cc1ccc(SCCOCCN2CC(C)OC(C)C2)cc1 (centres undefined)	-7	57*	0	7
O=C1OCc2cc(NC(=O)C34CC5CC(CC(C5)C3)C4)ccc21	-3	-5	828*	19
C[C@@H]1CN([C@@H](C)CO)C(=O)c2cccc(NC(=O)Nc3ccc(C(F)(F)F)cc3)c2O[C@H]1CN(C)Cc1ccccc1	-8	/	/	/
O=C(NCC1CCCN(Cc2ccccc2F)C1)c1cccc(C(F)(F)F)c1 (centres undefined)	/	66*	0	38
COc1ccc(OC)c2sc(N(CCCN(C)C)C(=O)c3ccc(S(=O)(=O)N4CCc5ccccc5C4)cc3)nc12	/	60*	-8	3
O=C(NCCCN1CCOCC1)c1cc(-c2ccc(O)cc2)on1	0	7	3	29
